In brackets after ≈: the same amount, converted by molar mass.
Experiments:
[1] = system: Plasmodium falciparum; test: Antiplasmodial activity against Plasmodium falciparum Dd2; format: functional, organism-based
Method in brief: (§1)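 P. falciparum cultures (lab strain 3D7; multidrug-resistant Southeast Asian isolate Dd2) were exposed to compound for 72 h. Parasite viability was read out by DAPI staining.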

[2] = system: Liver microsomes; test: Intrinsic clearance in rat liver microsomes measured […]; format: ADME, Microsome
[3] = system: Plasmodium falciparum; test: Antiplasmodial activity against Plasmodium falciparum 3D7; format: functional, organism-based; method in brief: as §1
[4] = system: Liver microsomes; test: Intrinsic clearance in human liver microsomes measured […]; format: ADME, Microsome
[5] = molecular target: Voltage-gated inwardly rectifying potassium channel KCNH2 (Homo sapiens, UniProt Q12809); test: Inhibition of human ERG channel
Chain of Voltage-gated inwardly rectifying potassium channel KCNH2 (Q12809 whole entry): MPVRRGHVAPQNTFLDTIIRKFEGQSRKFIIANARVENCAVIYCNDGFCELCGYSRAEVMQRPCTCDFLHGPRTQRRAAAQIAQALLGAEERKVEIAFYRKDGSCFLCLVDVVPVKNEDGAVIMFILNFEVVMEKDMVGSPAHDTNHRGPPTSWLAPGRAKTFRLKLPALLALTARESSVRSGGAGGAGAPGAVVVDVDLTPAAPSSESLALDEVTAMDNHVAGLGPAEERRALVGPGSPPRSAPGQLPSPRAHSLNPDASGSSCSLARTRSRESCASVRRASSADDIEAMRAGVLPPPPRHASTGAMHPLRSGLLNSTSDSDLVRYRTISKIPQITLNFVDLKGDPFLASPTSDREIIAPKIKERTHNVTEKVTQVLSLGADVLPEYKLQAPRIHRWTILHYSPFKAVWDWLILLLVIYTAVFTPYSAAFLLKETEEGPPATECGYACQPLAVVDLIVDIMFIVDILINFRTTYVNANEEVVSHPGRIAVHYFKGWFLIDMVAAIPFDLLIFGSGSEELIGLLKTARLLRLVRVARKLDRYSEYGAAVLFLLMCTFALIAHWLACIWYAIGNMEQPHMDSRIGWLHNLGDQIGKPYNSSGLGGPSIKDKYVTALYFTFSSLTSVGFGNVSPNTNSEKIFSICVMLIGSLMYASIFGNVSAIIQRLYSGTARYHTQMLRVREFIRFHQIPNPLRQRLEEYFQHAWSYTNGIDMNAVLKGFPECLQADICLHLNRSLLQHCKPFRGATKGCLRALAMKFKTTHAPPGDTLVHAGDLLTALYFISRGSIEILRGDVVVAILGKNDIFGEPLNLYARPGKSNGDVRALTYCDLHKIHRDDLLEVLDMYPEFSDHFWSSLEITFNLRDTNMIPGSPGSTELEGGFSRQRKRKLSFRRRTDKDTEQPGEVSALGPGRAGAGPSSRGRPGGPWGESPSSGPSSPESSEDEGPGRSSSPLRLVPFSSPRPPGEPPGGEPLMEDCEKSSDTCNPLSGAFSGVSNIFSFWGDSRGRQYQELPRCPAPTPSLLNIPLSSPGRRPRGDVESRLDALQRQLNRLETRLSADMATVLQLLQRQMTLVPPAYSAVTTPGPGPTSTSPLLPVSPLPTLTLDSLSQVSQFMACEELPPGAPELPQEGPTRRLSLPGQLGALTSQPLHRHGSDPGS

[6] = Lipophilicity, log D of the compound; format: physicochemical; details: octanol/water
Method in brief: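 Log D was measured at pH 7.4 as the partitioning of compound between an aqueous layer and a second phase.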

[7] = Solubility at pH 7.4; format: physicochemical; details: buffer
[8] = molecular target: Cytochrome P450 2D6 (Homo sapiens, UniProt P10635); test: Inhibition of human CYP2D6; format: ADME
Chain of Cytochrome P450 2D6 (P10635 whole entry): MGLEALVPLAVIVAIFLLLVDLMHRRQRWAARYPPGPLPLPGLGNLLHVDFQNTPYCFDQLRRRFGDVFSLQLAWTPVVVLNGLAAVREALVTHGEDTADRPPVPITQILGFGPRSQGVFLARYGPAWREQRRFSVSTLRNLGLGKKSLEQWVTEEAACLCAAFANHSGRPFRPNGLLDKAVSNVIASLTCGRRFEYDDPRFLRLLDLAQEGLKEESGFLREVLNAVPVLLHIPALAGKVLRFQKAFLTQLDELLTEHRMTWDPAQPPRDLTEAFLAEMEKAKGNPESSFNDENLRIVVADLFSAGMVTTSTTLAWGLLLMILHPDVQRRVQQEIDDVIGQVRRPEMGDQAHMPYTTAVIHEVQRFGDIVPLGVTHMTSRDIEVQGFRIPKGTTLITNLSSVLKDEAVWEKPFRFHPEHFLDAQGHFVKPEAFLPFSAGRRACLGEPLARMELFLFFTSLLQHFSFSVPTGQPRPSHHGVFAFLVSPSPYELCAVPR

[9] = Cytotoxicity against human RPTEC after 4 days by alamar blue assay; format: cell-based; details: RPTEC cells, read-out: LC50
[10] = molecular target: T1, Cytochrome P450 1A2 (Homo sapiens, UniProt P05177); test: Inhibition of human CYP1A2; format: ADME
T1 sequence (P05177 whole entry): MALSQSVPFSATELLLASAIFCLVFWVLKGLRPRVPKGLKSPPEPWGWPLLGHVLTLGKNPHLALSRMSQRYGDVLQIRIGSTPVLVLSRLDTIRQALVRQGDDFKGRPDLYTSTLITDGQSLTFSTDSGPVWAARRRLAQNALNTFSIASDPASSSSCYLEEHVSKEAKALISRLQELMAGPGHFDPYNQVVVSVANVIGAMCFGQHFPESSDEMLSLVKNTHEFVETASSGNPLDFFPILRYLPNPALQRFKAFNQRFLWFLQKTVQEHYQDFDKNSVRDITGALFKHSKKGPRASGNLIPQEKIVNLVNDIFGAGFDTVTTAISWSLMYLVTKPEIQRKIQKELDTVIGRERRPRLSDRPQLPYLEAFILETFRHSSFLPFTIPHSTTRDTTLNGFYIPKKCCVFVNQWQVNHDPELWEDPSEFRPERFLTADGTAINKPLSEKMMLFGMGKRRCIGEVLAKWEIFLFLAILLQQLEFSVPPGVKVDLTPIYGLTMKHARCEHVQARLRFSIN

[11] = Cytotoxicity against human NHDF after 4 days by alamar blue assay; format: cell-based; details: NHDF cells, read-out: LC50
[12] = molecular target: Cytochrome P450 2C19 (Homo sapiens, UniProt P33261); test: Inhibition of human CYP2C19; format: ADME
Chain of Cytochrome P450 2C19 (P33261 whole entry): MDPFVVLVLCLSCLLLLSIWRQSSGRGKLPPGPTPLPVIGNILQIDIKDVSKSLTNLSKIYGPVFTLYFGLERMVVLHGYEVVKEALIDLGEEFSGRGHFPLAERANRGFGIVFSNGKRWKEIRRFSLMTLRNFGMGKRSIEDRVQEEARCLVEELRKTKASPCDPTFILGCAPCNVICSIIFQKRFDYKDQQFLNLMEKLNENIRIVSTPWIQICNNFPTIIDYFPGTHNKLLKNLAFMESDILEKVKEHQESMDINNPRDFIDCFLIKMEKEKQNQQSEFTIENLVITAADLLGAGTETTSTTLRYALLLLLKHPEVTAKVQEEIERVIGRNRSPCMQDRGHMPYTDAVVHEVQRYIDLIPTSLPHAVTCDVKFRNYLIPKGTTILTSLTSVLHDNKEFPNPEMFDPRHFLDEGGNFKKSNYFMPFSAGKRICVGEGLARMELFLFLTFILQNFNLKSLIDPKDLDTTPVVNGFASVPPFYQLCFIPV

[13] = molecular target: Cytochrome P450 2C9 (Homo sapiens, UniProt P11712); test: Inhibition of human CYP2C9; format: ADME
Chain of Cytochrome P450 2C9 (P11712 whole entry): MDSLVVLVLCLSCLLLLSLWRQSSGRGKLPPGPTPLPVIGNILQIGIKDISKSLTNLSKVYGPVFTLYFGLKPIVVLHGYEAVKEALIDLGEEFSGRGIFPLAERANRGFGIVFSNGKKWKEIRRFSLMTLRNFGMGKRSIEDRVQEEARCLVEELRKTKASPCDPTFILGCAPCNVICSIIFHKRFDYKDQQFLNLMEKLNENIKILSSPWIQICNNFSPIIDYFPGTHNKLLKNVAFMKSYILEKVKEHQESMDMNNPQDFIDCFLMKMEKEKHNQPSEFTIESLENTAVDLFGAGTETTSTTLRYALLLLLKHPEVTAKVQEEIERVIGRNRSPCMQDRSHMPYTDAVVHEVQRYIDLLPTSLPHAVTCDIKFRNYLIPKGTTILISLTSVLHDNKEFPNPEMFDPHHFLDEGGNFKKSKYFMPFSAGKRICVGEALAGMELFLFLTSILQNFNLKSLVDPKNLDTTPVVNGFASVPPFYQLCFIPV

[14] = molecular target: Cytochrome P450 3A4 (Homo sapiens, UniProt P08684); test: Inhibition of human CYP3A4; format: ADME
Chain of Cytochrome P450 3A4 (P08684 whole entry): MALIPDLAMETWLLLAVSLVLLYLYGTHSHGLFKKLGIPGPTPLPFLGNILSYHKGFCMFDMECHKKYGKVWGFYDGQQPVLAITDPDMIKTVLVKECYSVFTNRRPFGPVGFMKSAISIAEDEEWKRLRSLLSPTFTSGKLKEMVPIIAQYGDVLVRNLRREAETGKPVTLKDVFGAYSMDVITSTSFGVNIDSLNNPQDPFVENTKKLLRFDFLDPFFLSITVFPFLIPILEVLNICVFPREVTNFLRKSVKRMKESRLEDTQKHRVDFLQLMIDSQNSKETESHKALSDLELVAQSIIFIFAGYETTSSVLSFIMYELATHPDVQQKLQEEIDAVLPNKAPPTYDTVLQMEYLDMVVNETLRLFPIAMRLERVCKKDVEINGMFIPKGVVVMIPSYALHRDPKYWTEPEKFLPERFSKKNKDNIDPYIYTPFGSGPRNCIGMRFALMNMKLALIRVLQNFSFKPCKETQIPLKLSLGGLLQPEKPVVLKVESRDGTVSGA

SMILES	EC50 [1] [nM]	EC50 [3] [nM]	other results
Cc1cc(NC2CCCCC2)nc(NC2CCCCC2)n1	210	–	–
Cc1cc(Nc2ccccc2)nc(NCc2ccccc2)n1	90	120	clearance [2]: > 119 µL/min/mg; clearance [4]: 55.2 µL/min/mg
Cc1cc(N(C)C2CCCCC2)nc(NCc2ccccc2)n1	1020	680	–
Cc1cc(Nc2ccccc2)nc(NCc2ccc3c(c2)OCO3)n1	360	110	IC50 [5]: 9500 nM; clearance [2]: > 119 µL/min/mg; clearance [4]: 31.3 µL/min/mg
CCCCCCCNc1nc(C)cc(NC(C)C)n1	310	–	–
Cc1cc(NC(C)C)nc(NCC23CC4CC(CC(C4)C2)C3)n1	270	–	–
Cc1cc(Nc2ccccc2)nc(N2CCCNCC2)n1	–	–	logD [6]: 0.51
COc1cc(CNc2nc(C)cc(NCc3ccccc3)n2)cc(OC)c1OC	930	780	–
Cc1cc(Nc2ccccc2)nc(N2CCCN(C(=O)OC(C)(C)C)CC2)n1	–	–	logD [6]: 3.95
Cc1cc(N2CCCNCC2)nc(NC2CCN(Cc3ccccc3)CC2)n1	–	–	logD [6]: -0.15
FC(F)(F)c1cc(Nc2ccncc2)nc(NCc2ccc3c(c2)OCO3)n1	–	–	IC50 [5]: 135000 nM
CCCCCCCNc1nc(C)cc(NC2CCCCC2)n1	210	–	–
Cc1cc(NCc2ccccc2)nc(Nc2ccccc2)n1	1020	850	–
Cc1cc(NC2CCCCC2)nc(NCc2ccc3c(ccn3C)c2)n1	240	–	–
Cc1cc(NC2CCN(Cc3ccccc3)CC2)nc(N2CCCN(C(=O)OC(C)(C)C)CC2)n1	–	–	logD [6]: 2.77
CCCCCCCNc1nc(C)cc(Nc2ccccc2)n1	90	90	–
FC(F)(F)c1cc(Nc2ccccc2)nc(NCc2ccccn2)n1	–	–	IC50 [5]: 40100 nM; clearance [2]: > 119 µL/min/mg; clearance [4]: > 99 µL/min/mg
Cc1cc(N(C)C2CCCCC2)nc(N(C)Cc2ccccc2)n1	> 10000	> 10000	–
Cc1cc(NC2CCCCC2)nc(NCC23CC4CC(CC(C4)C2)C3)n1	370	–	–
FC(F)(F)c1cc(Nc2ccccc2)nc(NCc2ccncc2)n1	–	–	clearance [2]: > 119 µL/min/mg; clearance [4]: 56.2 µL/min/mg
Cc1cc(NC(C)C)nc(NC(C)C)n1	4270	–	–

SMILES	EC50 [1] [nM]	EC50 [3] [nM]	other results
Cc1cc(Nc2ccccc2)nc(NCc2ccc3c(ccn3C)c2)n1	590	350	–
Cc1cc(NC2CCCCC2)nc(NCc2ccc3c(c2)OCO3)n1	200	–	–
Cc1cc(NC(C)C)nc(NCCN2CCCC2)n1	> 5000	–	–
Cc1cc(NC2CCCCC2)nc(Nc2ccccn2)n1	> 2000	> 1000	–
Cc1cc(Nc2ccccc2)nc(NCc2ccccn2)n1	2140	–	clearance [2]: 114 µL/min/mg; clearance [4]: 70 µL/min/mg
Cc1cc(NC(C)C)nc(NCc2ccc3c(c2)OCO3)n1	840	–	–
COc1cc(CNc2nc(C)cc(NC3CCCCC3)n2)cc(OC)c1OC	260	–	–
Cc1cc(NC2CCN(Cc3ccccc3)CC2)nc(N2CCCN(C)CC2)n1	–	–	logD [6]: 1
COc1cc(CNc2nc(C)cc(NC(C)C)n2)cc(OC)c1OC	1920	–	–
Cc1cc(Nc2ccccc2)nc(N2CCCN(C)CC2)n1	–	–	logD [6]: 1.7
Cc1cc(N(C)C2CCCCC2)nc(N[C@@H](C)c2ccccc2)n1	690	590	–
Cc1cc(N2CCCN(C)CC2)nc(NC2CCN(Cc3ccccc3)CC2)n1	–	–	logD [6]: 1
Cc1cc(NCc2ccccc2)nc(NCC23CC4CC(CC(C4)C2)C3)n1	400	410	–
Cc1cc(N2CCCN(C(=O)OC(C)(C)C)CC2)nc(NC2CCN(Cc3ccccc3)CC2)n1	–	–	logD [6]: 2.7
Cc1cc(NC2CCCCC2)nc(NCCN2CCCC2)n1	2750	–	–
Cc1cc(NC(C)C)nc(NCc2ccc3c(ccn3C)c2)n1	1220	–	–
Cc1cc(NC2CCN(Cc3ccccc3)CC2)nc(N2CCCNCC2)n1	–	–	logD [6]: -0.17
Cc1cc(NC2CCCCC2)nc(NCc2ccccc2)n1	250	80	solubility [7]: 26 µg/mL (≈ 87.7 µM); IC50 [8]: 4200 nM; logD [6]: 3.9; CC50 at 96 h [9]: 7500 nM; IC50 [10]: 3100 nM; CC50 at 96 h [11]: 7500 nM; IC50 [12]: > 5000 nM; IC50 [13]: > 5000 nM; IC50 [14]: > 5000 nM
Cc1cc(NC2CCCCC2)nc(NC(C)C)n1	740	–	–
Cc1cc(N(C)C2CCCCC2)nc(N[C@H](C)c2ccccc2)n1	940	630	–

The next lines start with results.

EC50 [1] [nM]	EC50 [3] [nM]	SMILES	other results
1240	1460	Cc1cc(Nc2ccccc2)nc(NCCN2CCCC2)n1	–
750	280	Cc1cc(Nc2ccccc2)nc(NC(C)C)n1	–
160	160	Cc1cc(NCc2ccccc2)nc(NC2CCN(Cc3ccccc3)CC2)n1	–
500	120	Cc1cc(NC2CCCCC2)nc(N[C@@H](C)c2ccccc2)n1	–
420	90	Cc1cc(NC2CCCCC2)nc(N[C@H](C)c2ccccc2)n1	–
> 10000	> 10000	Cc1cc(NC2CCCCC2)nc(N(C)Cc2ccccc2)n1	–
230	–	Cc1cc(NC2CCCCC2)nc(Nc2ccccc2)n1	–
390	–	Cc1cc(NC(C)C)nc(NC2CCCCC2)n1	–
1260	430	Cc1cc(NCc2ccccc2)nc(NC2CCCCC2)n1	–
1500	–	Cc1cc(NC(C)C)nc(Nc2ccccc2)n1	–
1050	1430	Cc1cc(NCc2ccccc2)nc(NC(C)C)n1	–
1450	1080	Cc1cc(NCc2ccccc2)nc(NCCN2CCCC2)n1	–
250	–	Cc1cc(NC2CCCCC2)nc(NC2CCN(Cc3ccccc3)CC2)n1	–
350	–	Cc1cc(NC(C)C)nc(NCc2ccccc2)n1	–
810	–	Cc1cc(NC(C)C)nc(NC2CCN(Cc3ccccc3)CC2)n1	–
